Measured values reported in ChEMBL document CHEMBL4028906, “Allosteric Inhibitors of SHP2 with Therapeutic Potential for Cancer Treatment” (J Med Chem, 2017).
The source made the active and inactive calls. The calls are words filed in the database; no cut-off is given here.

Assays:
[1] = target: Tyrosine-protein phosphatase non-receptor type 2 (Homo sapiens, UniProt P17706); test: Inhibition of TC-PTP (unknown origin) expressed in Escherichia coli BL21(DE3) using DIFMUP as substrate preincubated for 20 mins followed by substrate addition measured after 20 mins by phosphatase assay
Chain of Tyrosine-protein phosphatase non-receptor type 2 (P17706 whole entry): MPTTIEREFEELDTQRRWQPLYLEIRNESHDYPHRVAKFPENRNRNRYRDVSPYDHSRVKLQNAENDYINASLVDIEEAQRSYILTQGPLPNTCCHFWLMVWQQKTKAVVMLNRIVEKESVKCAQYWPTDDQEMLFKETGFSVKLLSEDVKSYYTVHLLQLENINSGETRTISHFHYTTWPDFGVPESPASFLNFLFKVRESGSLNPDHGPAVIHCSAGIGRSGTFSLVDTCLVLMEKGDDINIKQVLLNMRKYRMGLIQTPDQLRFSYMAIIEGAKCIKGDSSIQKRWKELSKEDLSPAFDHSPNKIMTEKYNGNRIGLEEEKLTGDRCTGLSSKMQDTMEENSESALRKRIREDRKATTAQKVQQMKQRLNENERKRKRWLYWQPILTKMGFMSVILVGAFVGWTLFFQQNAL
Procedure, shortened: (§1)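 Phosphatases purified from E. coli and run as for SHP2 E76A: 20 min room-temperature preincubation with compound in 0.1 M sodium acetate pH 5.0, then DIFMUP at each enzyme's Km, 20 min, fluorescence 358/455 nm. Eight 3-fold dilutions in duplicate; IC50 from at least three independent experiments.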

Homo sapiens [2] = species on record: Homo sapiens; test: Selectivity ratio of IC50 for SHP1 (unknown origin) expressed in Escherichia coli BL21(DE3) to IC50 for SHP2 E76A mutant (unknown origin) expressed in Escherichia coli BL21(DE3)
Procedure, shortened: (§2)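 Ratio of IC50 values from one DIFMUP fluorescence assay (Ex/Em 358/455), room temperature, 0.1 M sodium acetate pH 5.0. His-tagged SHP2 E76A (1.5 nM) or counter-phosphatase purified from E. coli, preincubated 20 min with compound (eight 3-fold dilutions), then DIFMUP added for 20 min. DIFMUP was at Km for each counter-phosphatase. Duplicates; IC50 from at least three independent experiments.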

[3] = target: Tyrosine-protein phosphatase non-receptor type 6 (Homo sapiens, UniProt P29350); test: Inhibition of SHP1 (unknown origin) expressed in Escherichia coli BL21(DE3) using DIFMUP as substrate preincubated for 20 mins followed by substrate addition measured after 20 mins by phosphatase assay; procedure, shortened: as §1
Chain of Tyrosine-protein phosphatase non-receptor type 6 (P29350 whole entry): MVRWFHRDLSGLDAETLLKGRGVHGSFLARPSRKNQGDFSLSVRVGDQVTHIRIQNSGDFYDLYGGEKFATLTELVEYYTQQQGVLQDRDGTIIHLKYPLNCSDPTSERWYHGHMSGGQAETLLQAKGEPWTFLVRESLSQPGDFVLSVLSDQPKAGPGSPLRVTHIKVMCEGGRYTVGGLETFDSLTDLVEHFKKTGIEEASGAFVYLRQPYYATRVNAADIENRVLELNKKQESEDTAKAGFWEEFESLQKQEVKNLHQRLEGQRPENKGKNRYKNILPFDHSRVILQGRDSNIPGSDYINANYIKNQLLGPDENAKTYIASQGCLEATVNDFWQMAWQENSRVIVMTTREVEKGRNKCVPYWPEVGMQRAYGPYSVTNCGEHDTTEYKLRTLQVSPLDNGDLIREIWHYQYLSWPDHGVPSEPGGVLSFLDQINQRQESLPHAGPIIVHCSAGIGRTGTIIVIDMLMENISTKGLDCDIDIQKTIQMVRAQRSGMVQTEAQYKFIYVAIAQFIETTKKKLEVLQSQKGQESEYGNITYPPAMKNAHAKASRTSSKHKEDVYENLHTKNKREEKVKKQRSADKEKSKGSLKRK

[4] = target: Dual specificity protein phosphatase 6 (Homo sapiens, UniProt Q16828); test: Inhibition of MKP3 (unknown origin) expressed in Escherichia coli BL21(DE3) using DIFMUP as substrate preincubated for 20 mins followed by substrate addition measured after 20 mins by phosphatase assay; procedure, shortened: as §1
Chain of Dual specificity protein phosphatase 6 (Q16828 whole entry): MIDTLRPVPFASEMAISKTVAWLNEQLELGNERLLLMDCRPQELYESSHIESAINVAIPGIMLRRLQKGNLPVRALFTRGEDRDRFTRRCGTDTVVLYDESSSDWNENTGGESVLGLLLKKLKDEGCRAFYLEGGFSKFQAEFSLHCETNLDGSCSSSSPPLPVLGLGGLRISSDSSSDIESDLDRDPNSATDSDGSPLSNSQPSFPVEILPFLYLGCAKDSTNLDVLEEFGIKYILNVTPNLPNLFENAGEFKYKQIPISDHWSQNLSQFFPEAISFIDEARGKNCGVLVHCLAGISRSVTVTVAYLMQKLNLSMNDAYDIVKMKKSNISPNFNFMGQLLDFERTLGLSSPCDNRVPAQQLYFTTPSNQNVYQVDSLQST

[5] = target: Tyrosine-protein phosphatase non-receptor type 1 (Homo sapiens, UniProt P18031); test: Inhibition of PTP1B (unknown origin) expressed in Escherichia coli BL21(DE3) using DIFMUP as substrate preincubated for 20 mins followed by substrate addition measured after 20 mins by phosphatase assay; procedure, shortened: as §1
Chain of Tyrosine-protein phosphatase non-receptor type 1 (P18031 whole entry): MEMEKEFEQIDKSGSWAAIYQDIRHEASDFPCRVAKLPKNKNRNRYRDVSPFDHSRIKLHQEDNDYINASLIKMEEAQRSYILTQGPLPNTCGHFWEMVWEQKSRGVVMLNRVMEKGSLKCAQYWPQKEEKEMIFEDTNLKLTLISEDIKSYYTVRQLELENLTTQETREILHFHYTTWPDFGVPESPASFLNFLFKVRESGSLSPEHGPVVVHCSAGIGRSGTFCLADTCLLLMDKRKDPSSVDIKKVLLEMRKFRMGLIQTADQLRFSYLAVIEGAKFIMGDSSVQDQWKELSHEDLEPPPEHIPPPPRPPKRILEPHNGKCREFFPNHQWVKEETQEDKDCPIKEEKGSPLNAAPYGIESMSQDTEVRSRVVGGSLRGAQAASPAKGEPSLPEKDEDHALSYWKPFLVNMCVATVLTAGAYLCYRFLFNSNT

Homo sapiens [6] = species on record: Homo sapiens; test: Selectivity ratio of IC50 for PTP1B (unknown origin) expressed in Escherichia coli BL21(DE3) to IC50 for SHP2 E76A mutant (unknown origin) expressed in Escherichia coli BL21(DE3); procedure, shortened: as §2
[7] = target: T1, Tyrosine-protein phosphatase non-receptor type 11 (Homo sapiens) (UniProt Q06124); test: Allosteric inhibition of SHP2 in human NCI-H1975 cells harboring EGFR T790M mutant assessed as downregulation of ERK1/2 phosphorylation at 10 uM after 2 hrs by DAPI-based fluorescence microscopic analysis; type: cell-based
T1 sequence (whole entry): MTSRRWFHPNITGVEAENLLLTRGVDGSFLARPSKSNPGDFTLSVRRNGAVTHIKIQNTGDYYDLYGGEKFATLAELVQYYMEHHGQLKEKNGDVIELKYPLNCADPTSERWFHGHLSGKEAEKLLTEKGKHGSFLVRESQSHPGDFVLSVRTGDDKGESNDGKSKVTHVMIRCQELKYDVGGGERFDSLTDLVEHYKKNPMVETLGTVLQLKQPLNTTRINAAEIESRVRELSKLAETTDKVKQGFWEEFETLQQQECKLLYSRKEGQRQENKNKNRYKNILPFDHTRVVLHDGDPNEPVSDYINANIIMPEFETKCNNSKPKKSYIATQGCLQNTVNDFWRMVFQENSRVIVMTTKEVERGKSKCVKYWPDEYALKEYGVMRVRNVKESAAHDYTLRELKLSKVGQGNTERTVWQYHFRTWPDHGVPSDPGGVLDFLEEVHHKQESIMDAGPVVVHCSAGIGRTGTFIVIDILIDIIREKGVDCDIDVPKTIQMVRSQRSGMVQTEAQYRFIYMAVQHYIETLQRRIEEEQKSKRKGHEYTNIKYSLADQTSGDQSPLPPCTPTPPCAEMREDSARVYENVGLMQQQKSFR
Procedure, shortened: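 NCI-H1975 cells grown overnight on coverslips, then 10 μM inhibitor for 2 h. Fixed in 4% PFA, permeabilized with 0.4% Triton X-100, BSA-blocked. Phospho-ERK1/2 antibody applied overnight at 4 °C, fluorescent secondary 1 h at room temperature, DAPI mount, fluorescence microscopy. Repeated at least three times.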

[8] = target: T1, Tyrosine-protein phosphatase non-receptor type 11 (Homo sapiens); test: Allosteric inhibition of SHP2 in human SF268 cells assessed as downregulation of YAP-mediated CYR61 gene expression ay 10 to 20 uM after 2 hrs by qRT-PCR analysis; type: cell-based
Procedure, shortened: (§3)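 SF268 cells exposed to DMSO, 10 μM or 20 μM inhibitor for 2 h. RNA extracted, reverse-transcribed, and CTGF, CYR61, ANKRD1 and YAP mRNA quantified by qPCR; mean±s.d., n=3.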

SF-268 = test: Effect on YAP gene expression in human SF268 cells at 10 to 20 uM after 2 hrs by qRT-PCR analysis; type: functional, cell-based; procedure, shortened: as §3
MDA-MB-468 = test: Antiproliferative activity against human MDA-MB-468 cells at 3 to 6 uM after 2 days by CellTiter-Glo assay; type: functional, cell-based
Procedure, shortened: (§4)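 3000 cells/well in 96-well plates, grown overnight, then inhibitor at indicated concentrations for 2 days (48 h). Viability by CellTiter-Glo; mean±s.d., n=3.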

KG-1a = test: Antiproliferative activity against human KG1a cells at 3 to 6 uM after 2 days by CellTiter-Glo assay; type: functional, cell-based; procedure, shortened: as §4
MOLT-4 = test: Antiproliferative activity against human MOLT4 cells at 3 to 6 uM after 2 days by CellTiter-Glo assay; type: functional, cell-based; procedure, shortened: as §4
MOLM-13 = test: Antiproliferative activity against human MOLM13 cells at 3 to 6 uM after 2 days by CellTiter-Glo assay; type: functional, cell-based; procedure, shortened: as §4
MV4-11 = test: Antiproliferative activity against human MV4-11 cells at 3 to 6 uM after 2 days by CellTiter-Glo assay; type: functional, cell-based; procedure, shortened: as §4
[9] = Oral bioavailability in nu/nu mouse at 10 mg/kg measured up to 24 hrs postdose by LC/MS/MS analysis; type: ADME, organism-based; conditions: in vivo
Procedure, shortened: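 Female nu/nu nude mice dosed IV via tail vein at 5 mg/kg or orally at 10 mg/kg. Blood sampled at 0.083, 0.25, 0.5, 1, 2, 4, 8 and 24 h post-dose (orbital sinus, terminal cardiac puncture; EDTA-2K). Plasma separated at 4 °C, precipitated with acetonitrile containing internal standard, quantified by LC/MS/MS.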

Mus musculus = test: Toxicity in BALB/c mouse xenografted with human MV4-11 cells assessed as effect on body weight at 10 to 30 mg/kg administered qd via oral gavage measured twice weekly; type: organism-based; conditions: in vivo
Procedure, shortened: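 Female BALB/c nude mice implanted subcutaneously with 5×10^6 MV4;11 cells in 50% matrigel/PBS. At about 230 mm³, mice randomized to vehicle, 10 or 30 mg/kg (10 ml/kg) once daily by oral gavage. Body weight and caliper tumor dimensions measured twice weekly; mean±sem.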

## CC1(N)CCN(c2nc(-c3ccc4cc(Br)ccc4c3)cs2)CC1
[1]
  IC50: > 100 µM
Homo sapiens [2]
  Ratio IC50: 48
[3]
  IC50: 34.6 µM
[4]
  IC50: > 100 µM
[5]
  IC50: 31.2 µM
Homo sapiens [6]
  Ratio IC50: > 30
[7]
  inhibition: Active
[8]
  inhibition: Active
SF-268
  Activity: inactive
MDA-MB-468
  Activity: Active
KG-1a
  Activity: Active
MOLT-4
  Activity: Active
MOLM-13
  Activity: Active
MV4-11
  Activity: Active
[9]
  bioavailability: 67%
Mus musculus
  Activity: Non-Toxic
